In ChEMBL document CHEMBL1129059, “Antitumor properties of some 2-[(dimethylamino)methyl]phenylgold(III) complexes” (J Med Chem, 1996):
Values joined by “and” are separate entries in the source; they are usually repeats but may differ in a detail not shown here. Identical values can stand only once.

What was measured:
SK-OV-3 [1] = test: Compound was tested for in vitro growth inhibition of Ovarian carcinoma cell line panel SK-OV-3; assay type: functional, cell-based, Homo sapiens
Procedure, shortened: (§1)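 Ovarian lines grown as monolayers in DMEM with 10% FBS, insulin, hydrocortisone and L-glutamine under 6% CO2. Cells were seeded at 3–5 × 10³/well and left to attach overnight. Compounds were freshly dissolved in DMA or water and applied for 96 h in quadruplicate wells. Growth was measured by SRB and reported as IC50.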

ZR-75-1 [2] = test: Compound was tested for in vitro growth inhibition of primary panel tumor cell line ZR-75-1; assay type: functional, cell-based, Homo sapiens
Procedure, shortened: (§2)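 Primary-panel lines kept in L15, RPMI 1640 plus pyruvate, or MEM, each with 10% FBS. Cells were seeded at 5×10^4–10^5 cells/mL, preincubated 24 h, then exposed 4 h to 0–200 μg/mL from a 2 mg/mL stock in 10% DMA/PBS. After washout and 72 h further growth, cells were read by SRB. IC50 was the concentration giving 50% survival versus untreated controls.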

HX62 cell line = test: Compound was tested for in vitro growth inhibition of Ovarian carcinoma cell line panel HX62; assay type: functional, cell-based, Homo sapiens; procedure, shortened: as §1
SW 1116 = test: Compound was tested for in vitro growth inhibition of primary panel tumor cell line SW1116; assay type: functional, cell-based, Homo sapiens; procedure, shortened: as §2
A2780 [3] = test: Compound was tested for in vitro growth inhibition of Ovarian carcinoma cell line panel A2780; assay type: functional, cell-based, Homo sapiens; procedure, shortened: as §1
[4] = Solubility at 25 degrees Celsius in 1-Octanol; assay type: physicochemical
Procedure, shortened: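 A sample was tumbled in 1-octanol at 25 °C for 24 h and filtered. An aliquot was evaporated and the residue taken up in dilute aqua regia. Gold content was determined as for the aqueous samples, with indium as internal standard.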

HT-29 = test: Compound was tested for in vitro growth inhibition of primary panel tumor cell line HT-29/219; assay type: functional, cell-based, Homo sapiens; procedure, shortened: as §2
CH1 [5] = test: Compound was tested for in vitro growth inhibition of Ovarian carcinoma cell line panel CH1; assay type: functional, cell-based; procedure, shortened: as §1
SK-OV-3 [6] = test: Compound was tested for in vitro growth inhibition of primary panel tumor cell lines SK-OV-3; assay type: functional, cell-based, Homo sapiens; procedure, shortened: as §2
SW-620 [7] = test: Compound was tested for in vitro growth inhibition of primary panel tumor cell lines SW620; assay type: functional, cell-based, Homo sapiens; procedure, shortened: as §2
HT-1376 = test: Compound was tested for in vitro growth inhibition of primary panel tumor cell line HT1376; assay type: functional, cell-based, Homo sapiens; procedure, shortened: as §2
A2780 [8] = test: Compound was tested for in vitro growth inhibition of Ovarian carcinoma cell line panel A2780-R; assay type: functional, cell-based, Homo sapiens; procedure, shortened: as §1
CH1 [9] = test: Compound was tested for in vitro growth inhibition of Ovarian carcinoma cell line panel CH1-R; assay type: functional, cell-based; procedure, shortened: as §1
[10] = Solubility at 25 degrees Celsius in water; assay type: physicochemical; conditions: buffer
Procedure, shortened: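 5–10 mg sample was tumbled in 5.0 mL water at 25 °C for 24 h and filtered. The solution was diluted as needed and gold was quantified with 1 ppm indium as internal standard.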

SK-OV-3 [11] = test: Compound was tested for in vitro growth inhibition of primary panel tumor cell line SK-OV-3; assay type: functional, cell-based, Homo sapiens; procedure, shortened: as §2
SW-620 [12] = test: Compound was tested for in vitro growth inhibition of primary panel tumor cell line SW620; assay type: functional, cell-based, Homo sapiens; procedure, shortened: as §2
[13] = Range is evaluated. (Highest IC50/Lowest IC50); assay type: functional
ZR-75-1 [14] = test: Compound was tested for in vitro growth inhibition of primary panel tumor cell linZR-75-1; assay type: functional, cell-based, Homo sapiens; procedure, shortened: as §2
Mus musculus [15] = test: Compound was evaluated for antitumor activity (T/C) in HT1376 carcinoma Xenograft, at a dosage 4.5 mg/kg on day 13; assay type: functional, organism-based; design: dose 4.5 mg/kg
Procedure, shortened: (§3)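 Nude mice carrying subcutaneous flank HT1376 fragments; treatment began once tumors were established and palpable, randomized into groups of 6 treated and 10 control mice. Dosing was ip as a suspension in 0.5% carboxymethylcellulose in 0.9% saline on days 0, 7, 14 and 21, at the MTD and two 2-fold dilutions. Tumors were measured on days 0-28. RTV = 100(mean volume at assessment)/(mean start volume); T/C = treated RTV/control RTV.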

Mus musculus [16] = test: Compound was evaluated for antitumor activity (T/C) in HT1376 carcinoma Xenograft, at a dosage 4.5 mg/kg on day 7; assay type: functional, organism-based; design: dose 4.5 mg/kg; procedure, shortened: as §3
Mus musculus [17] = test: Compound was evaluated for antitumor activity (RTV) in HT1376 carcinoma Xenograft, at a dosage 4.5 mg/kg on day 28; assay type: functional, organism-based; design: dose 4.5 mg/kg
Procedure, shortened: (§4)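 HT1376 tumor fragments implanted subcutaneously in nude mice flanks; mice with established palpable tumors randomized into groups of 6 (controls 10). Compounds given intraperitoneally as suspensions in 0.5% carboxymethylcellulose in 0.9% saline, on days 0, 7, 14 and 21. Tumor dimensions on days 0, 7, 14, 21, 28. RTV = 100(mean tumor volume at assessment)/(mean start volume).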

Mus musculus [18] = test: Compound was evaluated for antitumor activity (RTV) in HT1376 carcinoma Xenograft, at a dosage 4.5 mg/kg on day 7; assay type: functional, organism-based; design: dose 4.5 mg/kg; procedure, shortened: as §4
Mus musculus [19] = test: Compound was evaluated for antitumor activity (RTV) in HT1376 carcinoma Xenograft, at a dosage 4.5 mg/kg on day 21; assay type: functional, organism-based; design: dose 4.5 mg/kg; procedure, shortened: as §4
Mus musculus [20] = test: Compound was evaluated for antitumor activity (T/C) in HT1376 carcinoma Xenograft, at a dosage 4.5 mg/kg on day 28; assay type: functional, organism-based; design: dose 4.5 mg/kg; procedure, shortened: as §3
Mus musculus [21] = test: Compound was evaluated for antitumor activity (T/C) in HT1376 carcinoma Xenograft, at a dosage 4.5 mg/kg on day 21; assay type: functional, organism-based; design: dose 4.5 mg/kg; procedure, shortened: as §3
Mus musculus [22] = test: Compound was evaluated for antitumor activity (RTV) in HT1376 carcinoma Xenograft, at a dosage 4.5 mg/kgon day 13; assay type: functional, organism-based; design: dose 4.5 mg/kg

| IC50 (SK-OV-3 [1]) [µM] | IC50 (A2780 [3]) [µM] | Solubility [4] [mM] | IC50 (HT-29) [µM] | IC50 (SW-620 [7]) [µM] | IC50 (HT-1376) [µM] | IC50 (A2780 [8]) [µM] | Solubility [10] [mM] | IC50 (SK-OV-3 [11]) [µM] | Substance | IC50 (ZR-75-1 [2]) [µM] | IC50 (HX62 cell line) [µM] | IC50 (SW 1116) [µM] | IC50 (CH1 [5]) [µM] | IC50 (CH1 [9]) [µM] | further results |
| --- | --- | --- | --- | --- | --- | --- | --- | --- | --- | --- | --- | --- | --- | --- | --- |
| 107 | 3.5 | > 5.28 | 67 | 281 | 13 | 35 | > 5.23 |  | Acetato[2-(dimethylamino)methyl]phenyl-C,N]gold-(III) | 45 | 34 | 238 | 11 | 12 | IC50 (SK-OV-3 [6]): 13 µM |
| 39 | 2 | 0.78 | 25 |  | 6.7 | 26 | 0.13 | 20 | Bis(thiocyanato)[2-(dimethylamino)methyl]phenyl-C,N]gold-(III) [listing 1 of 2 here] | 34 | 31 | 47 | 10 | 11 | IC50 (SW-620 [12]): 51 µM |
|  |  |  |  |  |  |  |  |  | Bis(thiocyanato)[2-(dimethylamino)methyl]phenyl-C,N]gold-(III) [listing 2 of 2 here] |  |  |  |  |  | Range [13]: 7.6 and 19.5 |
| 5.2 | 1.2 |  | 17 | 167 | 23 | 10 |  | 23 | CISPLATIN [listing 1 of 2 here] |  | 18 | 163 | 0.12 | 0.56 | IC50 (ZR-75-1 [14]): 27 µM |
|  |  |  |  |  |  |  |  |  | CISPLATIN [listing 2 of 2 here] |  |  |  |  |  | T/C (Mus musculus [15]): 0.72; T/C (Mus musculus [16]): 0.88; RTV (Mus musculus [17]): 1050; RTV (Mus musculus [18]): 245; RTV (Mus musculus [19]): 544; T/C (Mus musculus [20]): 0.73; T/C (Mus musculus [21]): 0.61; RTV (Mus musculus [22]): 364 |
